PubChem BioAssay
Results filed as inconclusive are left out. The source made the active and inactive calls.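 How the source made its calls, unless noted: active means viability increase at or above a cutoff of the median across tested compounds plus 3 SD (cut at about 8.5% in these data, passing the limit was not always enough); inconclusive means some gains above the cutoff, reason not given; inactive means the rest.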

Tests used:
[1] = S. cerevisiae growth inhibition in permissive medium (OD615), pilot counter-assay for S. cerevisiae lifespan shortening project, permissive growth control (AID 705;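 active means growth inhibition above 25% in both replicates, a cutoff set 3 SD above the mean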); conditions: OD615, 24 h, at 10 µM, stronger effect = higher value
Summary of the method: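 Timing: 24 h exposure, 30 °C / Material: Saccharomyces cerevisiae strain carrying genetically modified DeaD replicative-lifespan system / Signal: OD at 615 nm / Compound: 10 µM single dose, 0.25% DMSO / Medium: SC raffinose/galactose permissive medium / Evaluation: reduction in yeast growth (OD615)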

[2] = S. cerevisiae growth inhibition in restrictive medium, OD615, pilot screen, restrictive growth control, yeast lifespan reduction project (AID 706;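 active means growth inhibition above a set limit, 3 SD over mean compound inhibition, in both replicates, cut at about 43% in these data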;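 further: modified DeaD lifespan yeast strain shifted to restrictive glucose medium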); conditions: OD615, 48 h, at 10 µM, stronger effect = higher value
Summary of the method: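 System: Engineered S. cerevisiae DeaD strain | Detection: OD615 | Buffer or medium: CSMM-D glucose medium | Doses: 10 µM compound, 0.25% DMSO | Timing: 4 h pre-growth plus 48 h compound exposure, 30 °C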

[3] = doxorubicin toxicity protection in MRP-1 cells – H69AR cells, CellTiter-Glo, duplicate, MRP-1 activator project, pilot screen (AID 807); conditions: H69AR viability with doxorubicin, CellTiter-Glo luminescence; at 10 µM; stronger effect = higher value;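 further: compound pretreatment 18-22 h then 72 h combined with doxorubicin; 0% = doxorubicin alone and 100% = vehicle without doxorubicin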
[4] = viability of PTEN-null HCT116 cells – cell-based, HCT116 clonal line, CellTiter-Glo, pilot screen (AID 824;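 active means viability at or below 27.92% in each of two runs, the all-compound median minus 4 SD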;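 further: 0% = 20 µM Hyamine control and 100% = vehicle cell control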); conditions: HCT116 PTEN-deleted viability, 60 h, at 10 µM, stronger effect = lower value
[5] = RAM pathway blockade in budding yeast – dse1pr::URA3 reporter, 5-FOA selection, pilot screen (AID 869;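 active means inhibition over a set limit, the all-compound mean plus 3 SD, in both replicate runs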;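 further: 0% = DMSO wells with no growth and 100% = 10 µM 1-NA-PP1 with full growth; RAM network block rescues cells from 5-FOA so hits raise OD615 growth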); conditions: S. cerevisiae dse1pr::URA3 5-FOA growth, OD615, 2 d; at 10 µM; stronger effect = higher value; strain carries analog-sensitive mutant Cbk1 kinase
[6] = RAM signaling pathway blockade in yeast – S. cerevisiae, Pdr1DBD-CYC8 efflux-inhibited sensitized strain, primary screen (AID 1298;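 active means RAM network inhibition above 8.4% in each of two replicates, 3 SD over the compound average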;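 further: 0% = DMSO untreated cells without growth and 100% = 10 µM 1-NA-PP1 full growth; higher means more yeast growth rescued from 5-FOA killing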); conditions: S. cerevisiae cbk1-as DSE1-URA3 strain, 5-FOA growth OD615, 2 d; at 50 µM; stronger effect = higher value

| Structure (SMILES) | growth inhibition [1] | growth inhibition [2] | viability increase [3] | viability [4] | inhibition [5] | RAM network inhibition [6] |
| --- | --- | --- | --- | --- | --- | --- |
| CCCOc1nc2c(c(=O)n(C)c(=O)n2C)n1Cc1cccc2ccccc12 | -12.5% (inactive) | -0.875% (inactive) | -4.04% (inactive) | 57.7% (inactive) | 0.84% (inactive) | 1.64% (inactive) |
| CCOC(=O)N1CCN(C(=O)CN(C2CCCCC2)S(=O)(=O)c2ccc(C)cc2)CC1 | -13.9% (inactive) | -3.6% (inactive) | -4.47% (inactive) | 97.3% (inactive) | 1.92% (inactive) | -1.07% (inactive) |
| Cc1csc(NC(=O)NC2(C(F)(F)F)Oc3ccccc3O2)n1 | -6.66% (inactive) | 0.47% (inactive) | -6.08% (inactive) | 84.3% (inactive) | 0.995% (inactive) | 5.12% (inactive) |
| O=C(O)CCC(=O)CCC(=O)c1ccc(Cl)cc1 | 8.94% (inactive) | -2.93% (inactive) | -1.69% (inactive) | 94.3% (inactive) | -0.55% (inactive) | 5.32% (inactive) |
| Cc1cc(OCCCCCNCCO)ccc1Cl | -5.31% (inactive) | -3.71% (inactive) | -4.62% (inactive) | 78% (inactive) | 2.05% (inactive) | 1.6% (inactive) |
| O=c1[nH]c(SCc2ccccc2Cl)nc2c1CCC2 | -4.46% (inactive) | -1.71% (inactive) | -2.17% (inactive) | 96.9% (inactive) | 1.91% (inactive) | 1.7% (inactive) |
| Cc1ccc(S(=O)(=O)N2CCN(C(=O)CCC(=O)N3CCc4ccccc43)CC2)cc1 | -2.18% (inactive) | -5.78% (inactive) | -1.16% (inactive) | 99.4% (inactive) | -0.03% (inactive) | 2.05% (inactive) |
| CCn1c(=O)c2c3c(sc2n2c(SCc4ccc(F)cc4)nnc12)CCCC3 | -17.7% (inactive) | -16.7% (inactive) | -7.59% (inactive) | 25.7% (active) | 2.28% (inactive) | 3.4% (inactive) |
| O=C(Nc1ccc(Cl)cc1)N(Cc1cccs1)Cc1cccs1 | -13.9% (inactive) | -21.5% (inactive) | -0.55% (inactive) | 64.9% (inactive) | 2.13% (inactive) | 8.73% (inactive) |
| Cc1ccc(-c2nc(-c3ccccn3)no2)cc1 | 1.26% (inactive) | 10.2% (inactive) | -5.02% (inactive) | 24.4% (active) | -0.485% (inactive) | 1.82% (inactive) |
| c1ccc(-c2noc(-c3cccnc3)n2)cc1 | 5.9% (inactive) | 2.4% (inactive) | -3.8% (inactive) | 95.2% (inactive) | -0.04% (inactive) | 3.95% (inactive) |
| CC(Sc1nc2c(c(=O)n(C)c(=O)n2C)n1Cc1cc2c(cc1Cl)OCO2)C(=O)O (stereo unspecified) | -10.7% (inactive) | -5.16% (inactive) | -0.64% (inactive) | 99.9% (inactive) | 1.83% (inactive) | 1.02% (inactive) |
| O=C1C=C(NCc2ccco2)CC(c2ccc(Cl)cc2)C1 (stereo unspecified) | -7.5% (inactive) | -22.3% (inactive) | -2.53% (inactive) | 66.6% (inactive) | 1.2% (inactive) | 3.64% (inactive) |
| Cc1onc(-c2ccccc2Cl)c1C(=O)N1CCN(c2cccc(Cl)c2)CC1 | -18.9% (inactive) | -13.7% (inactive) | -6.53% (inactive) | 22% (active) | 2.73% (inactive) | 10.4% (inactive) |
| COc1ccc(N2C(=O)CCC(C(=O)N3CCCCCC3)C2c2ccc(OC)c(OC)c2)cc1 (stereo unspecified) | -2.31% (inactive) | 12.9% (inactive) | -1.38% (inactive) | 99% (inactive) | 0.735% (inactive) | 4.47% (inactive) |
| COc1ccc(CCNC(=O)c2oc3ccc(S(=O)(=O)N4CCOCC4)cc3c2C)cc1OC | -0.835% (inactive) | -1.39% (inactive) | -4.32% (inactive) | 78.8% (inactive) | 1.17% (inactive) | 3.69% (inactive) |
| C/C(=C1/SC(=S)N(CCC(=O)O)C1=O)c1ccc(O)cc1 | -5.09% (inactive) | -8.91% (inactive) | 1.4% (inactive) | 98.1% (inactive) | 1.2% (inactive) | 0.45% (inactive) |
| Brc1ccc2ncnc(NCc3ccco3)c2c1 | 2.37% (inactive) | 13% (inactive) | -7.68% (inactive) | 35.5% (inactive) | 1.71% (inactive) | 4.76% (inactive) |
| Cc1ccc(C(=O)COC(=O)c2ccc(Br)o2)cc1C | -5.44% (inactive) | -2.75% (inactive) | 1.02% (inactive) | 100% (inactive) | 2.77% (inactive) | 1.29% (inactive) |
| O=C(O)c1ccc(N2C(=O)CC(Cc3ccccc3)C2=O)cc1 (stereo unspecified) | -3.14% (inactive) | 2.02% (inactive) | -1.42% (inactive) | 100% (inactive) | -0.025% (inactive) | 0.72% (inactive) |
| O=C(NCc1cccc(F)c1)c1noc2c1CCCC2 | -12.1% (inactive) | -19.5% (inactive) | -4.68% (inactive) | 32.7% (inactive) | 0.33% (inactive) | 3.14% (inactive) |

| Structure (SMILES) | growth inhibition [1] | growth inhibition [2] | viability increase [3] | viability [4] | inhibition [5] | RAM network inhibition [6] |
| --- | --- | --- | --- | --- | --- | --- |
| COc1cc(C2CC(=O)C=C(O)C2)cc(OC)c1OC (stereo unspecified) | -7.01% (inactive) | -6.56% (inactive) | 0.41% (inactive) | 99% (inactive) | 0.785% (inactive) | 5.78% (inactive) |
| O=C(CCn1nnc2ccccc21)N1CCC(O)(c2cccc(F)c2)CC1 | -3.14% (inactive) | -7.45% (inactive) | -2.75% (inactive) | 101% (inactive) | 2.4% (inactive) | 1.86% (inactive) |
| CC(C)Cn1c(SCC#N)nc2ccccc2c1=O | -0.35% (inactive) | -14.3% (inactive) | -1.74% (inactive) | 88% (inactive) | 1.18% (inactive) | 5.88% (inactive) |
| O=C(CSc1nc2c(c(=O)n1-c1ccc(Br)cc1)SCC2)NCc1ccco1 | -0.48% (inactive) | -1.07% (inactive) | -3.54% (inactive) | 77.4% (inactive) | 0.41% (inactive) | 5.24% (inactive) |
| COc1ccc(NC(=O)c2oc3ccccc3c2C)c(OC)c1 | -7.12% (inactive) | -1.27% (inactive) | -3.83% (inactive) | 96.1% (inactive) | 0.97% (inactive) | 7.99% (inactive) |
| CCn1c(C)c2c(C)nnc(C)c2c1C | -7.03% (inactive) | -3.61% (inactive) | -3.11% (inactive) | 91.5% (inactive) | 1.05% (inactive) | -0.52% (inactive) |
| O=C1CC(c2ccccc2)c2cc(O)ccc2O1 (stereo unspecified) | -23.7% (inactive) | -23% (inactive) | 3.84% (inactive) | 69.2% (inactive) | 1.45% (inactive) | 2.58% (inactive) |
| CCNc1nc(NCC)nc(OCCNS(=O)(=O)c2cc(C)ccc2C)n1 | 7.46% (inactive) | 6.54% (inactive) | -2.5% (inactive) | 95.3% (inactive) | 0.235% (inactive) | 1.53% (inactive) |
| CCNc1nc2c(c(=O)n(C)c(=O)n2C)n1Cc1ccc(Cl)cc1 | -6.92% (inactive) | -2.02% (inactive) | -2.02% (inactive) | 58.3% (inactive) | -0.48% (inactive) | 1.98% (inactive) |
| O=C(Oc1c(Cl)cc(Cl)c2cccnc12)N1CCCCC1 | -11.5% (inactive) | -7.42% (inactive) | -3.65% (inactive) | 77.5% (inactive) | 0.535% (inactive) | -1.03% (inactive) |
| COc1cc(NC(=O)C2CC2)c(C(=O)O)cc1OC | -3.4% (inactive) | 7.62% (inactive) | -2.58% (inactive) | 100% (inactive) | 1.68% (inactive) | -0.36% (inactive) |
| COc1cc(S(=O)(=O)N2CCCCCC2)c(OC)cc1Br | 0.23% (inactive) | -10.7% (inactive) | -0.06% (inactive) | 77.4% (inactive) | -0.43% (inactive) | 5.23% (inactive) |
| COc1ccc(S(=O)(=O)N2CCC(C(=O)N3CCN(c4ccccc4OC)CC3)CC2)cc1 | -8.7% (inactive) | -3.36% (inactive) | -2.71% (inactive) | 86.8% (inactive) | -0.505% (inactive) | 0% (inactive) |
| CCOC(=O)c1ccc(NC(=O)N(CC)CC)cc1 | -7.39% (inactive) | -1.5% (inactive) | -0.97% (inactive) | 97.4% (inactive) | 0.865% (inactive) | 2.51% (inactive) |
| CCN1C=C(C(=O)OC)C(c2cccc(C)c2)C(C(=O)OC)=C1 | -1.2% (inactive) | -11.5% (inactive) | -3.43% (inactive) | 86% (inactive) | 3.02% (inactive) | 4.35% (inactive) |
| CS(=O)(=O)N(CC(=O)NCc1ccncc1)c1cc(Cl)cc(Cl)c1 | -7.62% (inactive) | -10.8% (inactive) | -2.29% (inactive) | 105% (inactive) | 1.33% (inactive) | 0.15% (inactive) |
| Cc1c(C(=O)NCC2CCCO2)oc2ccc(S(=O)(=O)N3CCCC3)cc12 (stereo unspecified) | -6.79% (inactive) | -3.9% (inactive) | -2.38% (inactive) | 91.6% (inactive) | 2% (inactive) | 1.44% (inactive) |
| COc1ccc(C2CC(=O)C(C=NCCO)=C(O)C2)cc1OC (stereo unspecified) | -5.79% (inactive) | 4.22% (inactive) | 1.21% (inactive) | 105% (inactive) | -0.07% (inactive) | -0.41% (inactive) |
| CCCC(=O)Nc1cccc(C(=O)Nc2nccs2)c1 | -9.54% (inactive) | 0.885% (inactive) | 0.65% (inactive) | 102% (inactive) | 0.285% (inactive) | 0.41% (inactive) |
| CS(=O)(=O)NCCSCc1ccc(Cl)cc1 | -8.71% (inactive) | -3.54% (inactive) | -0.89% (inactive) | 97.9% (inactive) | 1.62% (inactive) | 4.47% (inactive) |
